Data published in ChEMBL document CHEMBL1208737, “Synthesis and in vitro evaluation of N-alkyl-3-hydroxy-3-(2-imino-3-methyl-5-oxoimidazolidin-4-yl)indolin-2-one analogs as potential anticancer agents” (2010).

Tests used:
Assay type in all cases: functional
[1] = system: CAKI-1; test: Growth inhibition of human Caki1 cells by sulforhodamine B assay
How it was run: (§1)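 Five-dose response testing across a 57-line human tumour panel (leukemia, non-small cell lung, colon, CNS, melanoma, ovarian, renal, prostate, breast), done after a single-dose primary screen run per the NCI method. Effect plotted against log10 molar drug concentration for each cell line. GI50 is the concentration giving a 50% reduction in net protein increase versus control cells.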

[2] = system: 786-0; test: Growth inhibition of human 786-0 cells by sulforhodamine B assay; how it was run: as §1
[3] = system: ACHN; test: Growth inhibition of human ACHN cells by sulforhodamine B assay; how it was run: as §1
[4] = system: OVCAR-5; test: Growth inhibition of human OVCAR5 cells by sulforhodamine B assay; how it was run: as §1
[5] = system: SK-MEL-28; test: Growth inhibition of human SK-MEL-28 cells by sulforhodamine B assay; how it was run: as §1
[6] = system: NCI-H23; test: Growth inhibition of human NCI-H23 cells by sulforhodamine B assay; how it was run: as §1
[7] = system: HCC 2998; test: Growth inhibition of human HCC2998 cells by sulforhodamine B assay; how it was run: as §1
[8] = system: UACC-62; test: Growth inhibition of human UACC62 cells by sulforhodamine B assay
How it was run: (§2)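 Part of a 57-line human tumour cell panel run at five doses. Growth effect was plotted against log10 molar drug concentration for each cell line. GI50 is the concentration giving a 50% reduction in net protein increase relative to untreated control cells, read from the dose-response curve.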

[9] = system: MDA-MB-468; test: Growth inhibition of human MDA-MB-468 cells by sulforhodamine B assay; how it was run: as §1
[10] = system: SN12C; test: Growth inhibition of human SN12C cells by sulforhodamine B assay; how it was run: as §1
[11] = system: UACC-257; test: Growth inhibition of human UACC257 cells by sulforhodamine B assay; how it was run: as §2
[12] = system: EKVX; test: Growth inhibition of human EKVX cells by sulforhodamine B assay; how it was run: as §1
[13] = system: MOLT-4; test: Growth inhibition of human MOLT4 cells by sulforhodamine B assay; how it was run: as §1
[14] = system: SNB-75; test: Growth inhibition of human SNB75 cells by sulforhodamine B assay; how it was run: as §1
[15] = system: SK-MEL-5; test: Growth inhibition of human SK-MEL-5 cells by sulforhodamine B assay; how it was run: as §1
[16] = system: SNB-19; test: Growth inhibition of human SNB19 cells by sulforhodamine B assay; how it was run: as §1
[17] = system: UO-31; test: Growth inhibition of human UO31 cells by sulforhodamine B assay; how it was run: as §2
[18] = system: MDA-MB-435; test: Growth inhibition of human MDA-MB-435 cells by sulforhodamine B assay; how it was run: as §1
[19] = system: KM12; test: Growth inhibition of human KM12 cells by sulforhodamine B assay; how it was run: as §1
[20] = system: A498; test: Growth inhibition of human A498 cells by sulforhodamine B assay; how it was run: as §1
[21] = system: LOX IMVI; test: Growth inhibition of human LOXIMVI cells by sulforhodamine B assay
How it was run: (§3)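 Five-dose response testing across the 57-line human tumour panel. Growth effect was plotted against log10 drug concentration for each cell line. GI50 is the molar concentration giving a 50% reduction in net protein increase relative to untreated control cells. TGI (total growth inhibition) and LC50 (concentration lethal to 50% of cells) were read from the same curves.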

[22] = system: HT-29; test: Growth inhibition of human HT-29 cells by sulforhodamine B assay; how it was run: as §1
[23] = system: A549; test: Growth inhibition of human A549 cells by sulforhodamine B assay; how it was run: as §3
[24] = system: TK-10; test: Growth inhibition of human TK10 cells by sulforhodamine B assay; how it was run: as §2
[25] = system: IGROV-1; test: Growth inhibition of human IGROV1 cells by sulforhodamine B assay; how it was run: as §1
[26] = system: PC-3; test: Growth inhibition of human PC3 cells by sulforhodamine B assay; how it was run: as §1
[27] = system: SF-295; test: Growth inhibition of human SF295 cells by sulforhodamine B assay; how it was run: as §1
[28] = system: M14; test: Growth inhibition of human M14 cells by sulforhodamine B assay; how it was run: as §1
[29] = read-out: LC50 (the source's name)

COc1ccc(CN2C(=O)C(O)(C3C(=O)NC(=N)N3C)c3cc(Cl)ccc32)cc1 (stereo not drawn)
GI50 [1]: 1980 nM | CC50 [1, 29]: > 100 µM | GI50 [2]: 3.44 µM | CC50 [2, 29]: 43 µM | GI50 [3]: 20.4 µM | CC50 [3, 29]: > 100 µM | GI50 [4]: 34.9 µM | CC50 [4, 29]: > 100 µM | GI50 [5]: 50.3 µM | CC50 [5, 29]: > 100 µM | GI50 [6]: 4.74 µM | LC50 [6]: > 100 µM | GI50 [7]: 18.7 µM | LC50 [7]: 73.9 µM | GI50 [8]: 23.4 µM | CC50 [8, 29]: > 100 µM | GI50 [9]: 2290 nM | LC50 (concentration causing 50% net cell kill) [9]: > 100 µM | GI50 [10]: 5.94 µM | CC50 [10, 29]: > 100 µM | GI50 [11]: 1430 nM | LC50 [11]: 19.4 µM | GI50 [12]: 28.5 µM | LC50 [12]: > 100 µM | GI50 [13]: 2940 nM | CC50 [13, 29]: > 100 µM | GI50 [14]: 3.39 µM | CC50 [14, 29]: > 100 µM | GI50 [15]: 22.6 µM | CC50 [15, 29]: > 100 µM | GI50 [16]: 17.2 µM | CC50 [16, 29]: > 100 µM | GI50 [17]: 4.15 µM | CC50 [17, 29]: > 100 µM | GI50 [18]: 6.12 µM | CC50 [18, 29]: 93.1 µM | GI50 [19]: 2050 nM | CC50 [19, 29]: 30 µM | GI50 [20]: 34.5 µM | CC50 [20, 29]: > 100 µM | GI50 [21]: 750 nM | TGI [21]: 11.8 µM | CC50 [21, 29]: 60 µM | GI50 [22]: 1380 nM | LC50 [22]: 44.1 µM | GI50 [23]: 190 nM | LC50 [23]: 10.9 µM | TGI [23]: 1960 nM | GI50 [24]: 4.11 µM | CC50 [24, 29]: > 100 µM | GI50 [25]: 2590 nM | CC50 [25, 29]: > 100 µM | GI50 [26]: 4.27 µM | CC50 [26, 29]: > 100 µM | GI50 [27]: 3.71 µM | CC50 [27, 29]: > 100 µM | GI50 [28]: 3.59 µM | LC50 [28]: 61.4 µM
